# In ChEMBL document CHEMBL3862036, “Biphenyl Pyridazinone Derivatives as Inhaled PDE4 Inhibitors: Structural Biology and Structure-Activity Relationships” (J Med Chem, 2016):
# How the values were obtained:
# [1] = Inhibition of PDE4 in PBMC (unknown origin) assessed as reduction in LPS-induced TNFalpha production incubated for 24 hrs by ELISA; settings: Homo sapiens
# [2] = Inhibition of PDE4 in human whole blood assessed as reduction in LPS-induced TNFalpha production incubated for 24 hrs by ELISA; type: tissue-based
# In short: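 Human whole blood was preincubated with LPS (final 1 μg/mL) for 10 min at 37 °C with rocking. 200 μL was added to wells holding increasing inhibitor concentrations in 100% DMSO. Plates were incubated 24 h at 37 °C under agitation, then placed on ice, diluted with PBS and centrifuged at 800g, 4 °C, for 15 min before TNF-α measurement.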
# [3] = Basicity constant, pKB of the compound; type: physicochemical
# Rattus norvegicus [4] = assay: Anti-inflammatory activity in Sprague-Dawley rat assessed as inhibition of LPS-induced neutrophilia at 100 ug/kg, it administered as suspension with Penn-Century micro-sprayer aerosolizer dosed 1 hrs before LPS challenge and measured 5 hrs post dose; type: functional; settings: inhaled or nasal
# In short: (§1)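 Suspensions in PBS/0.2% Tween 80 were homogenized, with lower doses made by 1:10 dilutions. 0.2 mL was given intratracheally by MicroSprayer to isoflurane-anesthetized fasted male Sprague-Dawley rats (230–280 g). At 1 or 18 h, rats received nebulized LPS (30 mL of a 1:100 PBS dilution of 100 mg/10 mL stock) over 40 min. Four hours later, BAL neutrophils were counted by flow cytometry.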
# Rattus norvegicus [5] = assay: Anti-inflammatory activity in Sprague-Dawley rat assessed as inhibition of LPS-induced neutrophilia at 100 ug/kg, it administered as suspension with Penn-Century micro-sprayer aerosolizer dosed 18 hrs before LPS challenge and measured 22 hrs post dose; type: functional; settings: inhaled or nasal; in short: as §1
# Adenosine receptor A1 = target: T1, Adenosine receptor A1 (Homo sapiens, UniProt P30542); assay: Antagonist activity at adenosine A1 receptor (unknown origin)
# T1 sequence (P30542 whole entry): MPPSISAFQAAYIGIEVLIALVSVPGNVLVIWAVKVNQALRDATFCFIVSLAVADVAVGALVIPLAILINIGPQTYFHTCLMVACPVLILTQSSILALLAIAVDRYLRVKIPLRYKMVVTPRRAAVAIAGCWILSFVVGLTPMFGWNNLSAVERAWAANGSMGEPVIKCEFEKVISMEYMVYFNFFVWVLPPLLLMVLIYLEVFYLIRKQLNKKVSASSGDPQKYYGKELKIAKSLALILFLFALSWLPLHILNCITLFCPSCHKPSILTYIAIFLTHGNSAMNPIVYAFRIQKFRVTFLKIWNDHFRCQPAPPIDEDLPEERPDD
# Adenosine receptor A2a = Adenosine receptor A2a (Homo sapiens, UniProt P29274); assay: Antagonist activity at adenosine A2a receptor (unknown origin)
# [6] = Drug metabolism in human liver S9 fraction assessed as glucuronidation in presence of PAPS and UDPGA incubated for 20 mins; type: ADME, subcellular; settings: read-out: Drug metabolism
# [7] = Drug metabolism in human liver S9 fraction assessed as sulfonation in presence of PAPS and UDPGA incubated for 20 mins; type: ADME, subcellular; settings: read-out: Drug metabolism
# Rattus norvegicus [8] = assay: Anti-inflammatory activity in Sprague-Dawley rat assessed as inhibition of LPS-induced neutrophilia at 10 to 1000 ug/kg, it administered as suspension with Penn-Century micro-sprayer aerosolizer dosed 1 hrs before LPS challenge and measured 5 hrs post dose; type: functional; settings: inhaled or nasal; in short: as §1
# Rattus norvegicus [9] = assay: Anti-inflammatory activity in Sprague-Dawley rat assessed as inhibition of LPS-induced neutrophilia at 1000 ug/kg, it administered as suspension with Penn-Century micro-sprayer aerosolizer dosed 18 hrs before LPS challenge and measured 22 hrs post dose; type: functional; settings: inhaled or nasal; in short: as §1
# Rattus norvegicus [10] = assay: Anti-inflammatory activity in Sprague-Dawley rat assessed as inhibition of LPS-induced neutrophilia at 1000 ug/kg, it administered as dry powder with lactose carrier through Penn-Century insufflator dosed 1 hrs before LPS challenge and measured 5 hrs post dose; type: functional
# In short: (§2)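 Compounds were micronized, comixed with lactose, and 5 mg of the mixture was insufflated intratracheally into isoflurane-anesthetized fasted male Sprague-Dawley rats (230–280 g). LPS aerosol (30 mL of a 1:100 PBS dilution of 100 mg/10 mL stock) was nebulized for 40 min at 1 or 18 h post-dose. BAL was taken 4 h later and neutrophils counted by flow cytometry. Controls: lactose alone, lactose+LPS, fluticasone (10% in lactose).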
# Rattus norvegicus [11] = assay: Anti-inflammatory activity in Sprague-Dawley rat assessed as inhibition of LPS-induced neutrophilia at 1000 ug/kg, it administered as dry powder with lactose carrier through Penn-Century insufflator dosed 18 hrs before LPS challenge and measured 22 hrs post dose; type: functional; in short: as §2
# [12] = Pro-inflammatory activity in Sprague-Dawley rat assessed as induction of neutrophilia at 1000 ug/kg, it administered as dry powder with lactose carrier through Penn-Century insufflator; settings: in vivo, inhaled_or_intranasal, 1 mg/kg
# Adenosine receptor A2b = target: T2, Adenosine receptor A2b (Homo sapiens, UniProt P29275); assay: Antagonist activity at adenosine A2b receptor (unknown origin)
# T2 sequence (P29275 whole entry): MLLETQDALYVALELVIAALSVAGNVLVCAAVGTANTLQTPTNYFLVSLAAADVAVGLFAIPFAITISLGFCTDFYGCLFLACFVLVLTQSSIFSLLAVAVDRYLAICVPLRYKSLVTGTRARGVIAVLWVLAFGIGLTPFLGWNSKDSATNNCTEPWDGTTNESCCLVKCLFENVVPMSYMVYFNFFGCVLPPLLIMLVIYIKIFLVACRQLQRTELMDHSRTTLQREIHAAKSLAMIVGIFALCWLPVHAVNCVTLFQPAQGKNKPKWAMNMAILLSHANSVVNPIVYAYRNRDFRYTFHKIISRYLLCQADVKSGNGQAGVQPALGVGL
# Rattus norvegicus [13] = assay: Anti-inflammatory activity in Sprague-Dawley rat assessed as inhibition of LPS-induced neutrophilia at 300 ug/kg, it administered as suspension with Penn-Century micro-sprayer aerosolizer dosed 18 hrs before LPS challenge and measured 22 hrs post dose; type: functional; settings: inhaled or nasal; in short: as §1
# Rattus norvegicus [14] = assay: Anti-inflammatory activity in Sprague-Dawley rat assessed as inhibition of LPS-induced neutrophilia at 30 ug/kg, it administered as suspension with Penn-Century micro-sprayer aerosolizer dosed 18 hrs before LPS challenge and measured 22 hrs post dose; type: functional; settings: inhaled or nasal; in short: as §1
# Rattus norvegicus [15] = assay: Anti-inflammatory activity in Sprague-Dawley rat assessed as inhibition of LPS-induced neutrophilia at 10 to 1000 ug/kg, it administered as suspension with Penn-Century micro-sprayer aerosolizer dosed 18 hrs before LPS challenge and measured 22 hrs post dose; type: functional; settings: inhaled or nasal; in short: as §1
# Rattus norvegicus [16] = assay: Anti-inflammatory activity in Sprague-Dawley rat assessed as inhibition of LPS-induced neutrophilia at 100 ug/kg, it administered as dry powder with lactose carrier through Penn-Century insufflator dosed 1 hrs before LPS challenge and measured 5 hrs post dose; type: functional; in short: as §2
# Rattus norvegicus [17] = assay: Anti-inflammatory activity in Sprague-Dawley rat assessed as inhibition of LPS-induced neutrophilia at 10 to 1000 ug/kg, it administered as dry powder with lactose carrier through Penn-Century insufflator dosed 1 hrs before LPS challenge and measured 5 hrs post dose; type: functional; in short: as §2
# Rattus norvegicus [18] = assay: Anti-inflammatory activity in Sprague-Dawley rat assessed as inhibition of LPS-induced neutrophilia at 2000 ug/kg, it administered as dry powder with lactose carrier through Penn-Century insufflator dosed 18 hrs before LPS challenge and measured 22 hrs post dose; type: functional; in short: as §2
# Rattus norvegicus [19] = assay: Anti-inflammatory activity in Sprague-Dawley rat assessed as inhibition of LPS-induced neutrophilia at 1000 ug/kg, it administered as suspension with Penn-Century micro-sprayer aerosolizer dosed 1 hrs before LPS challenge and measured 5 hrs post dose; type: functional; settings: inhaled or nasal; in short: as §1
# Adenosine receptor A2a, sequence (P29274 whole entry): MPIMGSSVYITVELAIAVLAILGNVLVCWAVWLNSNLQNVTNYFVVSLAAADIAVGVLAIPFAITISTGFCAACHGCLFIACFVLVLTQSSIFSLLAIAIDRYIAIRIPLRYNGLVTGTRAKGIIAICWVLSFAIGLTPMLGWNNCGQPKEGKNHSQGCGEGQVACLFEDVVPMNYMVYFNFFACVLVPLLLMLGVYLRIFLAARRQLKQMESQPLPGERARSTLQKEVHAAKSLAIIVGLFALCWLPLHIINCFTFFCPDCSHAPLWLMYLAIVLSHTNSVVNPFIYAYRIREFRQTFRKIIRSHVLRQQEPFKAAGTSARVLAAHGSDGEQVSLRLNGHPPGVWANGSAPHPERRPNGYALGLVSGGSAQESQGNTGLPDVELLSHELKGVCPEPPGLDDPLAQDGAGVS
Structure (SMILES),IC50 [1],IC50 [2],inhibition in vivo at 0.1 mg/kg (Rattus norvegicus [4]),IC50 (Adenosine receptor A1),IC50 (Adenosine receptor A2a),metabolised at 20 min [6],metabolised at 20 min [7],ED50 (Rattus norvegicus [8]),inhibition in vivo at 1 mg/kg (Rattus norvegicus [9]),inhibition in vivo at 1 mg/kg (Rattus norvegicus [11]),fold change (FC) [12],IC50 (Adenosine receptor A2b),other results
CCn1nc(-c2cccc(-c3cccc(C(=O)NCCN4CCNCC4)c3)c2)cc(NC(=O)Nc2c(Cl)cncc2Cl)c1=O,0.34 nM,125 nM,62%,2 nM,9 nM,,,,,,,,pKb [3]: 9.8; inhibition in vivo at 0.1 mg/kg (Rattus norvegicus [5]): 40%
CCn1nc(-c2cccc(-c3ccc(O)c(F)c3)c2)cc(NC(=O)Nc2c(Cl)cncc2Cl)c1=O,2.4 nM,93 nM,,,,6%,3%,0.342 mg/kg,,,,,
CCn1nc(-c2cccc(-c3ccc(O)cc3)c2)cc(NC(=O)Nc2c(Cl)cncc2Cl)c1=O,0.9 nM,117 nM,,,,2%,0.3%,,,,,,
CCn1nc(-c2cccc(-c3cc(F)ccc3O)c2)cc(NC(=O)Nc2c(Cl)cncc2Cl)c1=O,0.88 nM,207 nM,,,,8%,,0.101 mg/kg,14%,0%,,,inhibition in vivo at 1 mg/kg (Rattus norvegicus [10]): 51%
CCn1nc(-c2cccc(-c3cccc(C(N)=O)c3)c2)cc(NC(=O)Nc2c(Cl)cncc2Cl)c1=O,0.09 nM,67 nM,,,,,,0.067 mg/kg,20%,15%,,,inhibition in vivo at 1 mg/kg (Rattus norvegicus [10]): 48%
CCn1nc(-c2cccc(-c3cccc(C(=O)NCCN4CCCCC4)c3)c2)cc(NC(=O)Nc2c(Cl)cncc2Cl)c1=O,0.43 nM,81 nM,66%,6 nM,22 nM,,,,,,1.1,169 nM,pKb [3]: 11.2
CCNC(=O)c1cc(C(=O)NCCCN(C)C)cc(-c2cccc(-c3cc(NC(=O)Nc4c(Cl)cncc4Cl)c(=O)n(CC)n3)c2)c1,0.36 nM,,,537 nM,> 1000 nM,,,0.018 mg/kg,,,,368 nM,inhibition in vivo at 0.1 mg/kg (Rattus norvegicus [5]): 48%; inhibition in vivo at 0.3 mg/kg (Rattus norvegicus [13]): 60%; inhibition in vivo at 0.03 mg/kg (Rattus norvegicus [14]): 58%
CCn1nc(-c2cccc(-c3cccc(C(=O)NC4CC4)c3)c2)cc(NC(=O)Nc2c(Cl)cncc2Cl)c1=O,0.3 nM,69 nM,70%,10 nM,33 nM,,,0.024 mg/kg,43%,42%,1,120 nM,inhibition in vivo at 1 mg/kg (Rattus norvegicus [10]): 55%
CCn1nc(-c2cccc(-c3ccc(CC(=O)NCCCCCCCN(C)CCO)cc3)c2)cc(NC(=O)Nc2c(Cl)cncc2Cl)c1=O,0.57 nM,323 nM,69%,61 nM,86 nM,,,,,,1.9,94 nM,ED50 (Rattus norvegicus [15]): 0.091 mg/kg; inhibition in vivo at 0.1 mg/kg (Rattus norvegicus [16]): 23%
CCn1nc(-c2cccc(-c3cccc(C(=O)NCCN4CCOCC4)c3)c2)cc(NC(=O)Nc2c(Cl)cncc2Cl)c1=O,0.07 nM,59 nM,52%,15 nM,33 nM,,,,,,1.1,145 nM,pKb [3]: 8.3
CCn1nc(-c2cccc(-c3cccc(O)c3)c2)cc(NC(=O)Nc2c(Cl)cncc2Cl)c1=O,0.7 nM,95 nM,,87 nM,168 nM,21%,3%,0.416 mg/kg,0%,,,172 nM,ED50 (Rattus norvegicus [17]): 0.551 mg/kg; inhibition in vivo at 2 mg/kg (Rattus norvegicus [18]): 7%
CCn1nc(-c2cccc(-c3ccc(C(=O)O)cc3)c2)cc(NC(=O)Nc2c(Cl)cncc2Cl)c1=O,0.55 nM,373 nM,50%,,,0%,,,25%,8%,,,inhibition in vivo at 1 mg/kg (Rattus norvegicus [19]): 59%; ED50 (Rattus norvegicus [17]): 0.015 mg/kg
CCn1nc(-c2cccc(-c3cncc(O)c3)c2)cc(NC(=O)Nc2c(Cl)cncc2Cl)c1=O,0.29 nM,64 nM,,11 nM,333 nM,36%,16%,,23%,,,111 nM,inhibition in vivo at 1 mg/kg (Rattus norvegicus [19]): 58%
